Test results published in ChEMBL document CHEMBL5325390, “1,2,4-Triazole-3-thione analogues with an arylakyl group at position 4 as metallo-β-lactamase inhibitors” (Bioorg Med Chem, 2022).

What was measured:
[1] = test system: metallo-β-lactamase VIM-4 (Pseudomonas aeruginosa); test: Inhibition of VIM-4 (unknown origin) expressed in Escherichia coli BL21(DE3) assessed as substrate hydrolysis at 100 uM by UV-Vis spectrophotometric analysis relative to control
[2] = test system: metallo-β-lactamase VIM-2 (Pseudomonas aeruginosa); test: Inhibition of VIM-2 (unknown origin) expressed in Escherichia coli BL21(DE3) assessed as substrate hydrolysis at 100 uM by UV-Vis spectrophotometric analysis relative to control
[3] = test system: metallo-β-lactamase VIM-4 (Pseudomonas aeruginosa); test: Inhibition of VIM-4 (unknown origin) expressed in Escherichia coli BL21(DE3) assessed as substrate hydrolysis at 200 uM by UV-Vis spectrophotometric analysis relative to control
[4] = target: Beta-lactamase VIM-1 (Bacteria) (UniProt Q8GDC1); test: Inhibition of VIM-1 (unknown origin) expressed in Escherichia coli BL21(DE3) assessed as substrate hydrolysis at 200 uM by UV-Vis spectrophotometric analysis relative to control
Procedure, shortened: (§1)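 Single-point screen at 100 or 200 µM inhibitor against purified MBL (1–70 nM) with 150 µM imipenem or meropenem reporter substrate, 50 mM HEPES pH 7.5, 30 °C. Initial hydrolysis rate read by absorbance at 300 nm and compared with the uninhibited reaction. Triplicate.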

[5] = test system: metallo-β-lactamase IMP-1 (Pseudomonas aeruginosa); test: Inhibition of IMP1 (unknown origin) expressed in Escherichia coli BL21(DE3) assessed as substrate hydrolysis at 100 uM by UV-Vis spectrophotometric analysis relative to control
[6] = target: Beta-lactamase VIM-1 (Bacteria) (UniProt Q8GDC1); test: Inhibition of VIM-1 (unknown origin) expressed in Escherichia coli BL21(DE3) assessed as substrate hydrolysis at 100 uM by UV-Vis spectrophotometric analysis relative to control
Procedure, shortened: as §1

[7] = target: Metallo-beta-lactamase type 2 (Bacteria) (UniProt C7C422); test: Inhibition of NDM1 (unknown origin) expressed in Escherichia coli BL21(DE3) assessed as substrate hydrolysis at 100 uM by UV-Vis spectrophotometric analysis relative to control
Procedure, shortened: as §1

[8] = target: Metallo-beta-lactamase type 2 (Bacteria) (UniProt C7C422); test: Inhibition of NDM1 (unknown origin) expressed in Escherichia coli BL21(DE3) assessed as substrate hydrolysis at 200 uM by UV-Vis spectrophotometric analysis relative to control
Procedure, shortened: as §1

[9] = test system: metallo-β-lactamase IMP-1 (Pseudomonas aeruginosa); test: Inhibition of IMP1 (unknown origin) expressed in Escherichia coli BL21(DE3) assessed as substrate hydrolysis at 200 uM by UV-Vis spectrophotometric analysis relative to control
[10] = test system: metallo-β-lactamase VIM-2 (Pseudomonas aeruginosa); test: Inhibition of VIM-2 (unknown origin) expressed in Escherichia coli BL21(DE3) assessed as substrate hydrolysis at 200 uM by UV-Vis spectrophotometric analysis relative to control
[11] = target: T1, Angiotensin-converting enzyme (Oryctolagus cuniculus) (UniProt P12822); details: Lung, dose 100.0 nM
T1 sequence (whole entry): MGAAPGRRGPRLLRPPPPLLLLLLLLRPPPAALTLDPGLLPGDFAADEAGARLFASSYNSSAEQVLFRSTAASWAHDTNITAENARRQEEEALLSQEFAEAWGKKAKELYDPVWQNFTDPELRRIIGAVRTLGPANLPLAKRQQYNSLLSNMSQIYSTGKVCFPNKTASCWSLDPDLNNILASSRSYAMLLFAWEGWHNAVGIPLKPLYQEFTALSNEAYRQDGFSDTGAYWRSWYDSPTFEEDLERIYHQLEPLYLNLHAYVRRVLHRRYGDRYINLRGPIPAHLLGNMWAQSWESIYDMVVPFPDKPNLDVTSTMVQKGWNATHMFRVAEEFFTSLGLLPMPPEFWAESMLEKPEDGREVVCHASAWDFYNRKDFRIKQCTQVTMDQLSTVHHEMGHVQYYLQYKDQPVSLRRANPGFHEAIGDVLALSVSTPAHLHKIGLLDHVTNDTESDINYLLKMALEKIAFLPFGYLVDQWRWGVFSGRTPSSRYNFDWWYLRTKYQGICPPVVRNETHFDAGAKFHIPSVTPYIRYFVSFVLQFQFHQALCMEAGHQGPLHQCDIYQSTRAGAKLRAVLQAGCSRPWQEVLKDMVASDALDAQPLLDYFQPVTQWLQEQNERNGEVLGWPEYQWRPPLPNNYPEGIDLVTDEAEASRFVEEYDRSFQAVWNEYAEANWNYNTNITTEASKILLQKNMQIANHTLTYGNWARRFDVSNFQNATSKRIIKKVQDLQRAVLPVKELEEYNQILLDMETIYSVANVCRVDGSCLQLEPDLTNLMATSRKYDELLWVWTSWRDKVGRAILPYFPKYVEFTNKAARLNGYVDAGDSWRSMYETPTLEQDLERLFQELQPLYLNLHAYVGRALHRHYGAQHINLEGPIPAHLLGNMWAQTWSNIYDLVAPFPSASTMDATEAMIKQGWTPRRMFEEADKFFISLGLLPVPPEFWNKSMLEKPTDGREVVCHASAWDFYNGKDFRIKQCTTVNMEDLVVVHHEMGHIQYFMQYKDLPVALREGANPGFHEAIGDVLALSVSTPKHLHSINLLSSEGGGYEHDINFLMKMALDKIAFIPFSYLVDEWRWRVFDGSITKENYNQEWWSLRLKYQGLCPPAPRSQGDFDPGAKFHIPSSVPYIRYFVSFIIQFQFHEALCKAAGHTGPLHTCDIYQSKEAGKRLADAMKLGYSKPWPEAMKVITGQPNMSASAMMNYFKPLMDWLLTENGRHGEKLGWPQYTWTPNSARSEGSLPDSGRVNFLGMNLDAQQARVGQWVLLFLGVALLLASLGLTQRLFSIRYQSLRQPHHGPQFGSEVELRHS

[12] = Binding affinity to VIM-4 (unknown origin) expressed in Escherichia coli BL21(DE3) assessed as inhibition constant by measuring rate of substrate hydrolysis by UV-Vis spectrophotometric analysis
Procedure, shortened: (§2)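 Purified MBL (1–70 nM) with 150 µM imipenem or meropenem as reporter substrate, 50 mM HEPES pH 7.5, 30 °C. Hydrolysis followed by absorbance at 300 nm without and with inhibitor (0.5 µM–1 mM). Ki from the slope of v0/vi vs [I] under a competitive model, or from Dixon plots varying inhibitor and substrate. […] Triplicate, mean ± SD.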

[13] = Binding affinity to VIM-2 (unknown origin) expressed in Escherichia coli BL21(DE3) assessed as inhibition constant by measuring rate of substrate hydrolysis by UV-Vis spectrophotometric analysis
Procedure, shortened: as §2

Beta-lactamase VIM-1 = Beta-lactamase VIM-1 (Bacteria, UniProt Q8GDC1); test: Binding affinity to VIM-1 (unknown origin) expressed in Escherichia coli BL21(DE3) assessed as inhibition constant by measuring rate of substrate hydrolysis by UV-Vis spectrophotometric analysis
Procedure, shortened: as §2

[14] = target: Metallo-beta-lactamase type 2 (Bacteria, UniProt C7C422); test: Binding affinity to NDM1 (unknown origin) expressed in Escherichia coli BL21(DE3) assessed as inhibition constant by measuring rate of substrate hydrolysis by UV-Vis spectrophotometric analysis; details: read-out: Ki
Procedure, shortened: as §2

Klebsiella pneumoniae [15] = test: Antimicrobial synergistic activity against blaVIM-4-producing multidrug-resistant Klebsiella pneumoniae VA416/02 clinical isolate assessed as meropenem MIC at 32 ug/ml by CLSI based broth microdilution method (reference value: 16 ug/ml); assay type: functional; details: dose 32 µg/ml
Escherichia coli = test: Synergistic antimicrobial activity against blaNDM-1-producing multidrug-resistant Escherichia coli SI-004M clinical isolate assessed as meropenem MIC at 32 ug/ml by CLSI based microdilution method (reference value: 64 ug/ml); assay type: functional; details: dose 32 µg/ml
Klebsiella pneumoniae [16] = test: Antimicrobial synergistic activity against blaVIM-1-producing multidrug-resistant Klebsiella pneumoniae 7023 clinical isolate assessed as meropenem MIC at 32 ug/ml by CLSI based broth microdilution method (reference value: 16 ug/ml); assay type: functional; details: dose 32 µg/ml
[17] = Binding affinity to IMP1 (unknown origin) expressed in Escherichia coli BL21(DE3) assessed as inhibition constant by measuring rate of substrate hydrolysis by UV-Vis spectrophotometric analysis; details: read-out: Ki
Procedure, shortened: as §2

Klebsiella pneumoniae [18] = test: Synergistic antimicrobial activity against blaVIM-4-producing multidrug-resistant Klebsiella pneumoniae VA416/02 clinical isolate assessed as fractional inhibitory concentration index in presence of meropenem by checkerboard assay; assay type: functional
HeLa = test: Cytotoxicity against human HeLa cells assessed as induction of cell lysis upto 250 uM measured for 72 hrs by realtime-glo MT assay; assay type: toxicity, cell-based
Procedure, shortened: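 HeLa cells at 1,500 cells/well exposed to compound up to 250 µM for up to 72 h. Viability read by RealTime-Glo MT luminescent assay. Triplicate.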

[19] = target: T2, Angiotensin-converting enzyme (Oryctolagus cuniculus, UniProt P12822); test: Binding affinity to rabbit lung angiotensin-converting enzyme assessed as inhibition constant
T2 sequence (P12822 whole entry): T1 sequence (whole entry)

[20] = target: T1, Angiotensin-converting enzyme (Oryctolagus cuniculus); test: Inhibition of rabbit lung angiotensin-converting enzyme at 100 uM using Abz-Gly-Phe-(NO2)-Pro as substrate by fluorescence based microplate reader analysis relative to control; assay type: tissue-based
Procedure, shortened: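 Rabbit lung ACE, 1.5 mU per well, in 150 mM Tris, 750 mM NaCl, pH 8.3, with Abz-Gly-Phe(NO2)-Pro substrate. Blank-corrected fluorescence of released Abz-Gly-OH (ex 316, em 413 nm) followed up to 90 min. Test compounds at 100 µM; captopril control at 100 nM. Inhibition % = 100 − (vi/v0 × 100).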

[21] = test system: metallo-β-lactamase L1 (Stenotrophomonas maltophilia); test: Inhibition of L1 (unknown origin) expressed in Escherichia coli BL21(DE3) assessed as substrate hydrolysis at 100 uM by UV-Vis spectrophotometric analysis relative to control

Metallo-beta-lactamase type 2 (Bacteria), sequence (C7C422 whole entry): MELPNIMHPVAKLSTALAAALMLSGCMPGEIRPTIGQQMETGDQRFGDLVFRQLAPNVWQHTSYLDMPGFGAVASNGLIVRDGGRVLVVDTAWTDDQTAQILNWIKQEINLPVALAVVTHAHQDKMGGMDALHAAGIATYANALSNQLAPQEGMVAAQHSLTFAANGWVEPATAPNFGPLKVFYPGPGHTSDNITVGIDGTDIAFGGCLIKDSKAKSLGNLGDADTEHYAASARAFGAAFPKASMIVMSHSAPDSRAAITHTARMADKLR
Metallo-beta-lactamase type 2, sequence (C7C422 whole entry): as above

Compound	inhibition [1] [%]	inhibition [2] [%]	inhibition [3] [%]	inhibition [4] [%]	inhibition [5] [%]	inhibition [6] [%]	inhibition [7] [%]	inhibition [8] [%]	inhibition [9] [%]	inhibition [10] [%]	Ki [12] [nM]	Ki [13] [nM]	Ki (Beta-lactamase VIM-1) [nM]	Ki [14] [µM]	MIC (Klebsiella pneumoniae [15]) [µg/mL]	MIC (Escherichia coli) [µg/mL]	MIC (Klebsiella pneumoniae [16]) [µg/mL]	Ki [17] [µM]	FIC (Klebsiella pneumoniae [18])	Ki [19] [µM]	also measured
S=c1[nH]nc(Cc2ccc3ccccc3c2)n1-c1ccc(OCc2ccccc2)cc1	< 30	< 30	< 50	< 50	< 30	< 30	< 30	< 50	< 50	< 50	–	–	–	–	–	–	–	–	–	–	–
C[C@H](CS)C(=O)N1CCC[C@H]1C(=O)O	–	–	–	–	–	–	–	–	–	–	–	–	–	–	–	–	–	–	–	–	inhibition [11]: 96%
Oc1ccc(CCn2c(-c3cccc(-c4ccccc4)c3)n[nH]c2=S)cc1O	–	–	–	–	–	–	–	–	–	–	680	1700	1300	17.4	2	32	16	9.2	0.48	–	–
Oc1ccc(CCn2c(-c3cccc(-c4ccccc4)c3)n[nH]c2=S)c(O)c1	–	–	–	–	< 30	–	–	–	< 50	–	820	1300	410	14.3	4	32	2	–	–	55	Activity (HeLa): Non-Toxic; inhibition [20]: 35%
S=c1[nH]nc(-c2ccccc2)n1CCCc1ccccc1	–	–	–	–	–	–	< 30	–	–	–	900	740	560	–	2	64	2	14	0.25	30	inhibition [21]: < 30%; inhibition [20]: 50%
S=c1[nH]nc(Cc2ccccc2)n1CCc1ccccc1	< 30	< 30	< 50	< 50	< 30	< 30	< 30	< 50	< 50	< 50	–	–	–	–	–	–	–	–	–	–	–
